Drawing on ChEMBL document CHEMBL1154263, “Gamma-lactones and ent-eudesmane sesquiterpenes from the endophytic fungus Eutypella sp. BCC 13199” (J Nat Prod, 2009), this text covers IC50 and Activity for 6 compounds.

The test system of assay [1] is Vero. In words: Cytotoxicity against african green monkey Vero cells after 8 days by green fluorescent protein microplate assay. In kind it is cell-based. The note with it: Chlorocebus sabaeus, 192 h. In a few lines: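 Vero cells (African green monkey kidney fibroblasts); cytotoxicity read by green fluorescent protein microplate assay (GFPMA).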
The test system of assay [2] is MCF7. Nature of the assay: Cytotoxicity against human MCF7 cells by resazurin microplate assay. In kind it is functional, cell-based. In short, it runs like this: (§1)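 Resazurin microplate assay on human tumour cell lines: KB (oral epidermoid carcinoma), MCF-7 (breast cancer) and NCI-H187 (small-cell lung cancer).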
Assay [3] has as its system Candida albicans. Nature of the assay: Antifungal activity against Candida albicans. It is filed as functional, organism-based.
For assay [4], the system named is Pyricularia grisea. In words: Antifungal activity against Magnaporthe grisea. It is filed as functional, organism-based.
In assay [5] the test system is Plasmodium falciparum. Nature of the assay: Antimalarial activity against Plasmodium falciparum K1. In kind it is functional, organism-based.
For assay [6], the system named is NCI-H187. In words: Cytotoxicity against human NCI-H187 cells by resazurin microplate assay. In kind it is functional, cell-based. In short, it runs like this:
as §1
Background: The colour change of resazurin is a common sign of viable cells or microbes.

For assay [7], the system named is KB. Nature of the assay: Cytotoxicity against human KB cells by resazurin microplate assay. In kind it is functional, cell-based. In a few lines: as §1
Assay [8] relates to Mycobacterium tuberculosis. Nature of the assay: Antituberculosis activity against Mycobacterium tuberculosis H37Ra. In kind it is functional, organism-based.

Active and inactive are the calls of the source. The calls are words filed in the database; no cut-off is given here. Bounds are passed on as bounds.

What is called IC50 is the midpoint of a concentration-inhibition curve.

Take `C=C1CCC(=O)[C@@]2(C)CC[C@H](C(C)(C)O)C[C@H]12`: the concentration for half-maximal inhibition (IC50) in assay [1] was 32 µM; in assay [2] it was 20 µM; in assay [6], 11 µM; in assay [7] it was 32 µM. Moreover, the result in assay [3], in assay [4], in assay [5] and in assay [8] was inactive.
In the case of `C=C1CC[C@H](O)[C@@]2(C)CC[C@H](C(C)(C)O)C[C@H]12`, the IC50 in assay [1], in assay [2], in assay [6] and in assay [7] was above 210 µM in each case. Moreover, the result in assay [3], in assay [4], in assay [5] and in assay [8] was inactive.
Take `COc1cccc2c1C(=O)c1c(O)c3c(c(O)c1C2=O)C[C@@](O)(C(=O)CO)C[C@@H]3O[C@H]1C[C@H](N)[C@H](O)[C@H](C)O1` [DOXORUBICIN]: the IC50 worked out at 0.25 µM in assay [6] and 0.28 µM in assay [7].
Turning to `Cc1c2ccncc2c(C)c2c1[nH]c1ccccc12` [ELLIPTECINE], the figures for the concentration for half-maximal inhibition (IC50) in assay [1], in assay [6] and in assay [7] were 5.5 µM, 3.6 µM and 2.5 µM, respectively.
Turning to `O=C/C=C/C=C1/C(=O)O[C@H](/C=C/CO)[C@H]1O` [EUTYPELLIN A], the IC50 in assay [1] came to 88 µM; in assay [2] it was 84 µM; in assay [6], 12 µM; in assay [7], 38 µM. Moreover, the result in assay [3], in assay [4], in assay [5] and in assay [8] was inactive.
Turning to `O=C1O[C@H](/C=C/CO)[C@@H](O)/C1=C\C=C\CO` [EUTYPELLIN B], the half-maximal inhibitory concentration (IC50) was above 221 µM in assay [1], above 221 µM in assay [2], 206 µM in assay [6] and 144 µM in assay [7]. Moreover, the outcome in assay [3], in assay [4], in assay [5] and in assay [8] was inactive.
